Measurements taken from PubChem BioAssay AID651647 (Sanford-Burnham Center for Chemical Genomics, 2012).
Screen size: about 360,000 compounds; about 220 (0.061%) were called active. The list comes from a sample in which actives are over-represented; it also holds similar structures and randomly drawn compounds. A number with no mark means an inactive call.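 How the source made its calls: active means GFP/RFP ratio change of at least 30% with cell ATP level not reduced by more than half and red fluorescence within 50% of control; inactive means the rest, inconclusive results apart.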

What follows are compounds tested against Matrix metalloproteinase-14 (Homo sapiens) (UniProt P50281) (assay: blockers of MT1-MMP proenzyme processing, primary screen, HT1080 RFP-PRO-GFP cells, GFP/RFP fluorescence (AID 651647)). Conditions: overnight, at 20 µM, stronger effect = higher value, percent of plate control window, DMSO zero.
How it was run: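 Material: RFP-PRO-GFP reporter HT1080 cells. Dosing: single-point 20 µM compound, 1% DMSO. Controls: DMSO and RFP-L50D-GFP cell wells. Timing: cells overnight before dosing, compound overnight, 37 °C, 5% CO2. Measure: GFP/RFP fluorescence ratio.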
With CCCCCCCCOC1OC(CO)C(O)C(O)C1NC(C)=O (stereo unspecified) the GFP/RFP ratio change was 0.0413%.
With O=[N+]([O-])c1ccc(N2CCNCC2)cc1NCc1cccnc1 the GFP/RFP ratio change was -8.92%.
CC(C)(C)n1nnc(CCc2nnn(C(C)(C)C)n2)n1 was tested, and the GFP/RFP ratio change was 2.72%.
Compound CSc1cccc(NC(=O)C2CCCN2S(=O)(=O)c2ccc3c(c2)CCC(=O)N3)c1 (stereo unspecified) has a GFP/RFP ratio change of -0.538%.
For CCc1ccc(C2N3CC4([N+](=O)[O-])CN2CC([N+](=O)[O-])(C3)C4(C)C)cc1 (stereo unspecified), the GFP/RFP ratio change was -2.43%.
O=C(Nc1ccccc1F)C1C2C=CC3(O2)C1C(=O)N(c1cccnc1)C3C(=O)NC1CCCCC1 (stereo unspecified) gave a GFP/RFP ratio change of 1.65%.
For CC(C)CC(O)C1CCN(C(=O)CCc2nnc(-c3ccc4c(c3)OCO4)o2)CC1 (stereo unspecified), the GFP/RFP ratio change was 1.69%.
With O=C(c1cc(Cl)cc(Cl)c1)N1CCC(=O)N(C(COCc2ccccc2)Cc2ccccc2)CC1 (stereo unspecified) the GFP/RFP ratio change was -5.95%.
With CC(Sc1nncs1)C(=O)NCc1ccc2c(c1)OCO2 (stereo unspecified) the GFP/RFP ratio change was 2.24%.
C[C@@H]1CN([C@@H](C)CO)C(=O)c2cc(Br)cnc2O[C@@H]1CN(C)C(=O)C1CCCCC1 showed a GFP/RFP ratio change of 5.19%.
With CN(C(=O)CSc1cccc[n+]1[O-])C1CCCCC1 the GFP/RFP ratio change was 9.34%.
Work on Cc1ccc(-c2nc(CSCC(=O)NC3CCN(Cc4ccccc4)CC3)c(C)o2)cc1 yielded a GFP/RFP ratio change of 1.7%.
For CCC1=C(OC(=O)N(CC)CC)N2C(=O)OC(=NCC3CC3)[C@]2(C)[C@H]2C1=CC[C@H]1C(=O)N(CC(=O)OC)C(=O)[C@H]12, the GFP/RFP ratio change was -1.64%.
O=C(CSc1ccc(C(F)(F)F)cc1[N+](=O)[O-])NCCOc1ccccc1 showed a GFP/RFP ratio change of -0.0162%.
CCOC(=O)C1(O)CC(C)=NN1C(=O)c1cccc(Br)c1 (stereo unspecified) was tested, and the GFP/RFP ratio change was 7.72%.
In the case of Brc1ccc(Nc2c3c(nc4ncnn24)CCC3)cc1, the GFP/RFP ratio change is reported as 1.92%.
In the case of C/C(=C\c1ccco1)CN1CCC(N2CCC(C(=O)N3CCOCC3)CC2)CC1, the GFP/RFP ratio change is reported as 0.944%.
With O=S(=O)(Nc1ncccn1)c1ccc(NS(=O)(=O)c2cccc(Cl)c2Cl)cc1 the GFP/RFP ratio change was -0.508%.
In the case of O=S1(=O)CCOC[C@H](Cc2ccccc2)N1Cc1ccccc1Br, the GFP/RFP ratio change is reported as -1.83%.
Compound CC1(C)CN(Cc2cccnc2)C(=O)[C@H]1CC(=O)Nc1ccc(Br)cc1 has a GFP/RFP ratio change of -0.506%.
Work on COc1ccc(NC2CCCN(C(=O)c3ccccc3-c3ncc[nH]3)C2)cc1 (stereo unspecified) yielded a GFP/RFP ratio change of 3.89%.
Work on O=C(COC(=O)c1ccc(NS(=O)(=O)c2cccs2)cc1O)Nc1ccc(F)cc1 yielded a GFP/RFP ratio change of 4.53%.
In the case of O=C(COC(=O)c1ccc(S(=O)(=O)N2CCCCCC2)cc1)Nc1ccccc1C(F)(F)F, the GFP/RFP ratio change is reported as -2.08%.
Compound C/C(=N\c1nc2ccccc2n1C)c1cc(Cl)ccc1O has a GFP/RFP ratio change of 1.93%.
With NS(=O)(=O)c1ccc(N2C(=O)C3C4CC(C(Br)C4Br)C3C2=O)cc1 (stereo unspecified) the GFP/RFP ratio change was -0.391%.
Work on CCOC(=O)c1cc(-c2sc(NC(=O)c3ccccc3)nc2C)n(Cc2ccccc2)n1 yielded a GFP/RFP ratio change of -13.8%.
N#C[C@]1(S(=O)(=O)c2ccccc2)C[C@@H]2ON=C(c3cccc(Br)c3)[C@@H]2C1 gave a GFP/RFP ratio change of 2.88%.
With Cc1ccc(C(=O)Nc2nnc(C3=COCCO3)o2)cc1C the GFP/RFP ratio change was -0.926%.
CC(C)COC(=O)C1C2C=CC3(CN(C(C)c4ccc(Br)cc4)C(=O)C13)O2 (stereo unspecified) showed a GFP/RFP ratio change of 3.45%.
Cc1cccc(C)c1NC(=O)C1(C)c2cccc[n+]2CC(=O)N1Cc1cccs1 (stereo unspecified) showed a GFP/RFP ratio change of -3.13%.
Work on CSc1ncccc1C(=O)N1CCCC(Nc2ccc(F)c(F)c2)C1 (stereo unspecified) yielded a GFP/RFP ratio change of 0.99%.
With O=C(c1ccc(F)c(S(=O)(=O)N2CCOCC2)c1)N(CCc1ccccc1)Cc1ccccc1 the GFP/RFP ratio change was -8.33%.
Work on CC1(C)N=C(c2ccccn2)C(C)(C)N1O yielded a GFP/RFP ratio change of -4.4%.
CC12CCC(C(=O)N(NC(=O)c3ccccc3O)C1=O)C2(C)C (stereo unspecified) showed a GFP/RFP ratio change of 2.09%.
Cc1ccccc1S(=O)(=O)NC(=O)C1(C)CCN1C(=O)C1(c2ccc(Cl)cc2)CC1 (stereo unspecified) gave a GFP/RFP ratio change of 0.579%.
O=C(COC(=O)C1CCN(S(=O)(=O)c2ccc3c(c2)OCCO3)CC1)Nc1ccccc1OC(F)F was tested, and the GFP/RFP ratio change was -1.25%.
With CN(C)c1ccc(C=NCCc2ccc(S(N)(=O)=O)cc2)cc1 the GFP/RFP ratio change was 3.81%.
For NS(=O)(=O)c1ccc(CCNC(=O)CCCn2c(SCC(=O)N3CCCC3)nc3ccsc3c2=O)cc1, the GFP/RFP ratio change was -1.21%.
Work on CC(=O)c1cccc(-c2cnc3c(NC=O)cc(-c4ccc(N5CCN(C)CC5)cc4)cn23)c1 yielded a GFP/RFP ratio change of -9.51%.
CC1CCCCC12NC(=O)N(CC(=O)OCc1c(F)cccc1Cl)C2=O (stereo unspecified) was tested, and the GFP/RFP ratio change was -0.886%.
With COc1ccc(C)cc1Nc1nc(-c2c(C)[nH]c3ccccc23)cs1 the GFP/RFP ratio change was 47.3% (active).
With CCn1c(SCC(=O)NC2CC2)nnc1-c1ccncc1 the GFP/RFP ratio change was 1.37%.
With CN(C)CCCn1c(SCc2ccc(Cl)cc2)nnc1-c1ccncc1 the GFP/RFP ratio change was 1.22%.
For COc1ccccc1C1CCN(C(=S)Nc2ccc(Br)cc2)CC1, the GFP/RFP ratio change was -1.18%.
COC(=O)NNC(=O)C1CCC(C)CC1 (stereo unspecified) was tested, and the GFP/RFP ratio change was 0.231%.
With COCCCNC(=O)CN1C(=O)CSc2ccc(S(=O)(=O)N3CCOCC3)cc21 the GFP/RFP ratio change was -2.33%.
In the case of O=C1CCCC(O)=C1N=Nc1ccc(S(=O)(=O)N2CCOCC2)cc1, the GFP/RFP ratio change is reported as 48.9% (active).
O=Cc1c(NCCc2cccc(F)c2)c2ccccc2[nH]c1=O was tested, and the GFP/RFP ratio change was -3.4%.
Work on CCOC(=O)N1CCC(c2cc(=O)n(-c3ccccc3)[nH]2)CC1 yielded a GFP/RFP ratio change of 9.16%.
Compound Cc1ccc(NC(=O)CSc2nnc(CNC(=O)c3ccccc3F)o2)cc1Cl has a GFP/RFP ratio change of 3.87%.
N/C(=N\c1nc2ccccc2o1)NC(=O)C(Cc1ccccc1)N1C(=O)c2ccccc2C1=O (stereo unspecified) showed a GFP/RFP ratio change of -6.5%.
Cc1noc(COc2ccccc2OCc2onc(C)c2Cl)c1Cl showed a GFP/RFP ratio change of -3.96%.
CC(=O)c1c(O)cc2n(c1=O)-c1ccc(Cl)cc1C2(C)C showed a GFP/RFP ratio change of -5.09%.
COc1ccc(CCN2CC(C(=O)NCCN3CCNC3=O)CCC2=O)cc1 (stereo unspecified) was tested, and the GFP/RFP ratio change was 0.0278%.
CCC(=O)N1CCCC1(C)C(=O)Nc1ccc2c(c1)CCN2C(C)=O (stereo unspecified) gave a GFP/RFP ratio change of -0.545%.
Work on CN1CC(c2ccccc2)C2(COc3ccccc3C2=O)C12C(=O)Nc1ccccc12 (stereo unspecified) yielded a GFP/RFP ratio change of -4.6%.
